Source: ChEMBL document CHEMBL4765374, “8-Alkynyl-3-nitroimidazopyridines display potent antitrypanosomal activity against both T. b. brucei and cruzi” (Eur J Med Chem, 2020)

Tests used:
[1] = Cytotoxicity against human HepG2 cells assessed as reduction in cell viability after 72 hrs by MTT assay; format: cell-based
[2] = Solubility of the compound in aqueous medium at highest dose; format: physicochemical; settings: buffer
[3] = tested on: Leishmania donovani; assay: Antileishmanial activity against Leishmania donovani MHOM/IN/00/DEVI promastigotes assessed as inhibition of metabolic activity measured after 72 hrs by MTT assay; format: functional, organism-based
How it was run: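 L. donovani MHOM/IN/00/DEVI promastigotes grown in Schneider's medium with 20% FCS at 27 °C. Log-phase parasites at 10⁶/mL were exposed in duplicate to serial compound concentrations in DMSO (final <0.5%) for 72 h at 27 °C. MTT was added for 4 h and absorbance read at 570 nm. EC50 from non-linear regression, mean of at least three independent experiments.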

[4] = Selectivity index, ratio of CC50 for cytotoxicity against human HepG2 cells to EC50 for antileishmanial activity against Leishmania donovani MHOM/IN/00/DEVI promastigotes; format: toxicity, cell-based; settings: read-out: Selectivity Index
[5] = tested on: Trypanosoma brucei brucei; assay: […] activity against Trypanosoma brucei brucei AnTat 1.9 measured after 74 hrs by Alamar blue assay; format: functional, organism-based; settings: AnTat 1.9, 74 h
How it was run: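 Bloodstream T. b. brucei AnTat 1.9 grown at 37 °C, 5% CO₂ in MEM with Earle's salts plus mercaptoethanol, L-cysteine, bathocuproine sulfate and 20% heat-inactivated horse serum. Seeded at 2000 parasites/100 µL and exposed in duplicate to compounds in DMSO for 69 h. Alamar Blue then added for 5 h, fluorescence read at ex 530/em 590 nm. EC50 by nonlinear regression from three independent experiments.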

[6] = Selectivity index, ratio of CC50 for human HepG2 cells to EC50 for Trypanosoma brucei brucei AnTat 1.9; format: toxicity; settings: read-out: Selectivity Index
[7] = tested on: THP-1; assay: Cytotoxicity against human THP-1 cells assessed as reduction in cell viability after 72 hrs by MTT assay; format: functional
How it was run: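 THP-1 cells at 5×10⁴ cells/mL in complete RPMI were exposed in duplicate to compounds in DMSO (final <0.5%) for 72 h at 37 °C. MTT at 0.5 mg/mL for 2 h, formazan dissolved in DMSO, absorbance read at 570 nm with 630 nm reference. CC50 from the dose-response curve, mean of three independent experiments.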

[8] = tested on: Leishmania donovani; assay: Antileishmanial activity against wild type Leishmania donovani BOB (MHOM/SD/62/1S-CL2D) promastigotes incubated for 72 hrs by resazurin dye based assay; format: functional, organism-based
How it was run: (§1)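 Clonal L. donovani LdBOB promastigotes grown at 26 °C in modified M199; NTR1- and NTR2-overexpressing lines maintained with nourseothricin (100 µg/mL). Triplicate 10 mL cultures seeded at 5×10^4 parasites/mL with drug for 72 h; 200 µL aliquots then given 50 µM resazurin, fluorescence (ex 528/em 590 nm) after 4 h more. EC50 from slope-factor equation; experiments repeated at least twice, mean plus standard deviation.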

[9] = tested on: Leishmania donovani; assay: Antileishmanial activity against Leishmania donovani BOB (MHOM/SD/62/1S-CL2D) promastigotes overexpressing NTR1 incubated for 72 hrs by resazurin dye based assay; format: functional, organism-based; how it was run: as §1
[10] = tested on: Leishmania donovani; assay: Antileishmanial activity against Leishmania donovani BOB (MHOM/SD/62/1S-CL2D) promastigotes overexpressing NTR2 incubated for 72 hrs by resazurin dye based assay; format: functional, organism-based; how it was run: as §1
[11] = tested on: Trypanosoma brucei brucei; assay: Antitrypanosomal activity against bloodstream form of wild type Trypanosoma brucei brucei S427 trypomastigotes incubated for 72 hrs; format: functional, organism-based; settings: S427, 72 h
How it was run: (§2)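 Bloodstream-form T. brucei 'single marker' S427 cultured at 37 °C in HMI9-T with 2.5 µg/mL G418. The NTR1-overexpressing line was kept with 2.5 µg/mL phleomycin and induced with 1 µg/mL tetracycline 48 h before testing. Triplicate cultures seeded at 1×10^5 cells/mL with inhibitor. Cell densities counted after 72 h. EC50 from slope-factor equation.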

[12] = tested on: Trypanosoma brucei brucei; assay: Antitrypanosomal activity against bloodstream form of Trypanosoma brucei brucei S427 trypomastigotes overexpressing NTR incubated for 72 hrs; format: functional, organism-based; settings: S427, 72 h; how it was run: as §2

SMILES	CC50 at 72 h [1] [µM]	solubility [2]	EC50 [3] [nM]	selectivity ratio [4]	EC50 [5] [nM]	selectivity ratio [6]	further results
Nc1ccc(C#Cc2cc(Cl)cn3c([N+](=O)[O-])c(CS(=O)(=O)c4ccccc4)nc23)cc1	> 3.9	Insoluble	–	–	–	–	–
COc1cccc(C#Cc2cc(Cl)cn3c([N+](=O)[O-])c(CS(=O)(=O)c4ccccc4)nc23)c1	> 3.9	Insoluble	–	–	–	–	–
O=[N+]([O-])c1c(CS(=O)(=O)c2ccccc2)nc2c(C#CCOc3ccccc3)cc(Cl)cn12	8.4	–	1300	6.5	160	52.5	–
O=C(Cn1ccnc1[N+](=O)[O-])NCc1ccccc1 [BENZNIDAZOLE]	–	–	–	–	–	–	CC50 [7]: > 200 µM
COc1cccc2c1C(=O)c1c(O)c3c(c(O)c1C2=O)C[C@@](O)(C(=O)CO)C[C@@H]3O[C@H]1C[C@H](N)[C@H](O)[C@H](C)O1 [DOXORUBICIN]	–	–	–	–	–	–	CC50 [7]: 0.7 µM
O=[N+]([O-])c1c(CS(=O)(=O)c2ccccc2)nc2c(Br)cc(Br)cn12	> 31	Insoluble	1800	–	2900	–	–
NCCCC(N)(C(=O)O)C(F)F (configuration not stated) [EFLORNITHINE]	> 100	–	–	–	–	> 7.5	–
Nc1c(CS(=O)(=O)c2ccccc2)nc2c(C#CCCO)cc(Cl)cn12	> 62.5	Insoluble	> 62500	–	6800	> 9.2	–
O=[N+]([O-])c1c(CS(=O)(=O)c2ccccc2)nc2c(C#Cc3ccc(CO)cc3)cc(Cl)cn12	> 15.6	Insoluble	1600	> 9.8	160	> 97.5	–
O=[N+]([O-])c1c(CS(=O)(=O)c2ccccc2)nc2c(C#Cc3cccc(F)c3)cc(Cl)cn12	> 3.9	Insoluble	–	–	–	–	–
COc1ccccc1C#Cc1cc(Cl)cn2c([N+](=O)[O-])c(CS(=O)(=O)c3ccccc3)nc12	> 3.9	Insoluble	–	–	–	–	–
Cc1ccc(C(=O)Nc2ccc(S(=O)(=O)O)c3cc(S(=O)(=O)O)cc(S(=O)(=O)O)c23)cc1NC(=O)c1cccc(NC(=O)Nc2cccc(C(=O)Nc3cc(C(=O)Nc4ccc(S(=O)(=O)O)c5cc(S(=O)(=O)O)cc(S(=O)(=O)O)c45)ccc3C)c2)c1 [SURAMIN]	> 100	–	–	–	–	–	–
O=[N+]([O-])c1c(CS(=O)(=O)c2ccccc2)nc2c(C#Cc3ccccc3F)cc(Cl)cn12	> 3.9	Insoluble	–	–	–	–	–
COc1ccc(C#Cc2cc(Cl)cn3c([N+](=O)[O-])c(CS(=O)(=O)c4ccccc4)nc23)cc1	> 3.9	Insoluble	–	–	–	–	–
O=[N+]([O-])c1c(CS(=O)(=O)c2ccccc2)nc2c(C#CC3(O)CCCC3)cc(Cl)cn12	> 31.3	Insoluble	1700	> 18.4	100	> 313	–
O=[N+]([O-])c1c(CS(=O)(=O)c2ccccc2)nc2c(C#Cc3ccccc3)cc(Cl)cn12	> 3.9	Insoluble	–	–	–	–	–
CC(C)(O)C#Cc1cc(Cl)cn2c([N+](=O)[O-])c(CS(=O)(=O)c3ccccc3)nc12	> 62.5	Insoluble	3000	> 20.8	120	> 521	–
CC(O)C#Cc1cc(Cl)cn2c([N+](=O)[O-])c(CS(=O)(=O)c3ccccc3)nc12 (configuration not stated)	44.2	–	4700	9.4	40	1100	–
CCC(O)CC#Cc1cc(Cl)cn2c([N+](=O)[O-])c(CS(=O)(=O)c3ccccc3)nc12 (configuration not stated)	> 62.5	Insoluble	1600	> 39.1	40	> 1560	EC50 [8]: 7.3 µM; EC50 [9]: 400 nM; EC50 [10]: 8.5 µM; EC50 [11]: 200 nM; EC50 [12]: 66.3 nM
O=[N+]([O-])c1c(CS(=O)(=O)c2ccccc2)nc2c(-c3ccncc3)cc(Cl)cn12	> 50	–	1200	–	250	–	–
O=[N+]([O-])c1c(CS(=O)(=O)c2ccccc2)nc2c(Sc3ccc(Cl)cc3)cc(Cl)cn12	–	–	1000	–	1300	> 76.9	–
O=[N+]([O-])c1c(CS(=O)(=O)c2ccccc2)nc2c(C#CC3(O)CCCCC3)cc(Cl)cn12	> 25	Insoluble	1000	> 25	100	> 250	–
O=[N+]([O-])c1c(CS(=O)(=O)c2ccccc2)nc2c(C#CCO)cc(Cl)cn12	10.1	–	3900	2.6	120	84.2	–
O=[N+]([O-])c1c(CS(=O)(=O)c2ccccc2)nc2c(C#Cc3cccnc3)cc(Cl)cn12	> 3.9	Insoluble	–	–	–	–	–
CCCCCCCCCCCCCCCCOP(=O)([O-])OCC[N+](C)(C)C [MILTEFOSINE]	–	–	–	–	–	–	CC50 [7]: 35 µM
CC1CS(=O)(=O)CCN1/N=C/c1ccc([N+](=O)[O-])o1 (configuration not stated) [NIFURTIMOX]	45.2	–	–	–	2600	17.4	–
O=[N+]([O-])c1c(CS(=O)(=O)c2ccccc2)nc2c(C#Cc3cccs3)cc(Cl)cn12	> 3.9	Insoluble	–	–	–	–	–
CSc1ccc(OCc2ncc([N+](=O)[O-])n2C)cc1 [FEXINIDAZOLE]	–	–	1200	–	600	–	CC50 [7]: > 200 µM
CC(O)(C#Cc1cc(Cl)cn2c([N+](=O)[O-])c(CS(=O)(=O)c3ccccc3)nc12)c1ccccc1 (configuration not stated)	18.8	–	1000	18.8	130	> 145	–
O=[N+]([O-])c1c(CS(=O)(=O)c2ccccc2)nc2c(C#Cc3ccc(F)cc3)cc(Cl)cn12	> 3.9	Insoluble	–	–	–	–	–
